In ChEMBL document CHEMBL3352570, “ST7612AA1, a thioacetate-ω(γ-lactam carboxamide) derivative selected from a novel generation of oral HDAC inhibitors” (J Med Chem, 2014):

Legend:
[1] = Half life in human hepatocytes at 5 uM by LCMS/MS analysis; format: ADME, cell-based, Hepatocyte
In short: (§1)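 Incubation in human hepatocytes. […] Values are means of at least three experiments.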

[2] = Intrinsic clearance in human hepatocytes assessed per million cells at 5 uM by LCMS/MS analysis; format: ADME, cell-based, Hepatocyte; settings: read-out: CLH; in short: as §1
[3] = target: T1, Protein deacetylase HDAC6 (Homo sapiens, UniProt Q9UBN7); assay: Inhibition of HDAC6 (unknown origin) using fluorogenic tetrapeptide RHKK(Ac) substrate by fluorescence assay
T1 sequence (Q9UBN7 whole entry): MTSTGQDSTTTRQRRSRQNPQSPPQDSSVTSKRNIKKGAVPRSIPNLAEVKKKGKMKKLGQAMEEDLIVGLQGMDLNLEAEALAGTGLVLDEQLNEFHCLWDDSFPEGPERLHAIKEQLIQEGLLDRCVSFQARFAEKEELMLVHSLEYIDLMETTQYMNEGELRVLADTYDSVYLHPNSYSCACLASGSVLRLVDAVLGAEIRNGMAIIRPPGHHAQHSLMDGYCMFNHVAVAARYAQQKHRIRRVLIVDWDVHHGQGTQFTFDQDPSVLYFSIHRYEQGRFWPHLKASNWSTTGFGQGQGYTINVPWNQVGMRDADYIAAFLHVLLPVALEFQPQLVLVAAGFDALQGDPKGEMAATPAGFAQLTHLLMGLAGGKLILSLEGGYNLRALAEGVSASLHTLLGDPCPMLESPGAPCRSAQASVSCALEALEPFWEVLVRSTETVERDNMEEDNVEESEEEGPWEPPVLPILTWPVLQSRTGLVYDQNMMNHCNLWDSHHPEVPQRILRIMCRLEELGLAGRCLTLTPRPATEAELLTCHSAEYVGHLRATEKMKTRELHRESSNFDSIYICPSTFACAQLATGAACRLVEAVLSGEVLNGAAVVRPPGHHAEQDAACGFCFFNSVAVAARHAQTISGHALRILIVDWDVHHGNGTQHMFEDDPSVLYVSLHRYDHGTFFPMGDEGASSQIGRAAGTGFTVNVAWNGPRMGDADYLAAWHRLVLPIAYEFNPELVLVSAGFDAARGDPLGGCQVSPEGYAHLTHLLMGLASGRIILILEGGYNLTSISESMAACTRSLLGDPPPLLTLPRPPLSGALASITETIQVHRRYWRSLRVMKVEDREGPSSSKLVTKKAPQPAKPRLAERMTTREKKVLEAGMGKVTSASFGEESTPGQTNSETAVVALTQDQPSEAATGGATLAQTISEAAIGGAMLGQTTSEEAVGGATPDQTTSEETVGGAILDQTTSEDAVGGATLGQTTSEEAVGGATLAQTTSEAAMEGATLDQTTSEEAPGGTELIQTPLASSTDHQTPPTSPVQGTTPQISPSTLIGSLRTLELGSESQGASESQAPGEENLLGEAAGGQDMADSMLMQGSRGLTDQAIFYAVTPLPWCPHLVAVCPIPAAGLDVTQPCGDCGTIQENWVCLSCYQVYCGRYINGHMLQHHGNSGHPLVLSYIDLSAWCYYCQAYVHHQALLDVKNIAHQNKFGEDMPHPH

[4] = target: T2, Cholecystokinin receptor type A (Homo sapiens) (UniProt P32238); assay: Inhibition of human CCK1 at 10 uM by radioligand displacement assay
T2 sequence (whole entry): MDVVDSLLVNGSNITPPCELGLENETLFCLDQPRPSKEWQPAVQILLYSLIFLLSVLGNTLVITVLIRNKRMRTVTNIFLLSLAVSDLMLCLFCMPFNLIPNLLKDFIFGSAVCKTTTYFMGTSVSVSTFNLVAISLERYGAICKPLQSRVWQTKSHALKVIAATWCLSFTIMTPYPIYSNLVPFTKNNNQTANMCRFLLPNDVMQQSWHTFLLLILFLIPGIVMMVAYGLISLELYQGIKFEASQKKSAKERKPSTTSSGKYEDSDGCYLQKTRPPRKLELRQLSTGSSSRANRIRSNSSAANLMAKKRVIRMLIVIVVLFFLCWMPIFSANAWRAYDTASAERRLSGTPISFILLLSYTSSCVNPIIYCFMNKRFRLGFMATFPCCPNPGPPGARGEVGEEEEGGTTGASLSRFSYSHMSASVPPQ
In short: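 Tested at 10⁻⁵ M within a 40-target panel of receptors, ion channels and enzymes. Read-out was percent displacement of a radiolabeled reference ligand.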

[5] = target: T3, Polyamine deacetylase HDAC10 (Homo sapiens, UniProt Q969S8); assay: Inhibition of HDAC10 (unknown origin) using fluorogenic tetrapeptide RHKK(Ac) substrate by fluorescence assay
T3 sequence (Q969S8 whole entry): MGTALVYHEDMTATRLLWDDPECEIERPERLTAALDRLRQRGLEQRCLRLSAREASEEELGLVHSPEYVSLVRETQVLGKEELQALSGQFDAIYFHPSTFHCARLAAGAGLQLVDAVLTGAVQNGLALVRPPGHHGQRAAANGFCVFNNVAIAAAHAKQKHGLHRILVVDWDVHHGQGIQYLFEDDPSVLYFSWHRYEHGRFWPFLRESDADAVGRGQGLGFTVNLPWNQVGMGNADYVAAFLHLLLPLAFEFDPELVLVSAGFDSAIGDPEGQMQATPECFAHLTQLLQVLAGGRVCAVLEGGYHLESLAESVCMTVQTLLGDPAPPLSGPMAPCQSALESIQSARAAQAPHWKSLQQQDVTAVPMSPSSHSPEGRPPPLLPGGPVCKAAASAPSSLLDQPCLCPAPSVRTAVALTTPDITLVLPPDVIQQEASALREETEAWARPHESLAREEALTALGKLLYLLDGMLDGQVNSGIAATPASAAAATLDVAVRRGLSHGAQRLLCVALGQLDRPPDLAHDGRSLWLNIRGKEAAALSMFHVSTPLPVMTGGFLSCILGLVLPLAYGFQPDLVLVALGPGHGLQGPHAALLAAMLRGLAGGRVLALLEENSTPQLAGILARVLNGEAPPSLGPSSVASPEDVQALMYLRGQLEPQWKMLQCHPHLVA

[6] = Efflux ratio of permeability from apical to basolateral side to basolateral to apical side of human Caco2 cells; format: ADME, cell-based; settings: caco-2
In short: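 Caco-2 monolayers; the efflux ratio is flux in the apical-to-basolateral direction over flux in the basolateral-to-apical direction. Means of at least three experiments.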

Histone deacetylase 11 = target: T4, Histone deacetylase 11 (Homo sapiens, UniProt Q96DB2); assay: Inhibition of HDAC11 (unknown origin) using fluorogenic tetrapeptide RHKK(Ac) substrate by fluorescence assay
T4 sequence (Q96DB2 whole entry): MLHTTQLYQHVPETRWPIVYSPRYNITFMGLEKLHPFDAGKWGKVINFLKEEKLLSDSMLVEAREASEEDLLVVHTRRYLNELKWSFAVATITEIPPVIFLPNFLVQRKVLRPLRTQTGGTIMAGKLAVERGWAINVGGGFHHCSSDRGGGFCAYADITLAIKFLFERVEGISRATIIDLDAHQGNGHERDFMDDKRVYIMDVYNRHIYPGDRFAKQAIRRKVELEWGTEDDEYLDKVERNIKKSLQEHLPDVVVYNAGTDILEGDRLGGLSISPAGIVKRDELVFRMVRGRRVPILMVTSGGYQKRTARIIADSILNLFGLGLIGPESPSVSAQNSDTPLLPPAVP

## O=C1CC[C@@H](C(=O)N[C@H](CCCCCS)C(=O)Nc2ccccc2)N1
[1]
  half-life at 5 µM: 45 min
[2]
  hepatocyte CLint at 5 µM: 15.4 µL/min/1e6 cells
[3]
  IC50: 3 nM
[4]
  inhibition: 45%
[5]
  IC50: 11 nM
[6]
  Ratio: 5.2
Histone deacetylase 11
  IC50: 14 nM
